ChEMBL document CHEMBL1125400, “Synthesis and antibacterial activity of some novel 6-methyl- and 6-propenyl-substituted carbapenems” (J Med Chem, 1992)
≈ marks a conversion by molar mass, not a printed value. Where “and” joins values, the source holds several entries; their conditions need not be identical. Equal values may be shown once.

Legend:
Escherichia coli [1] = experiment: In vitro antibacterial activity against Escherichia coli (A15119); assay type: functional
Outline: (§1)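 Broth microdilution MIC in Nutrient Broth with a final inoculum of 5.0 × 10^5 CFU/mL. Trays incubated 18 h at 35 °C. MIC taken as the lowest antibiotic concentration inhibiting bacterial growth, in µg/mL.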

Staphylococcus aureus = experiment: In vitro antibacterial activity against Staphylococcus aureus (A9537); assay type: functional; outline: as §1
[2] = Half-life by UV spectrophotometry; assay type: ADME; settings: for half-life: read-out: Stability (converted)
Outline: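 Chemical stability in solution: about 10^-4 M compound in 0.07 M phosphate buffer, pH 7.4, held at 37 °C. Decay followed by UV spectrophotometry; half-life reported in hours.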

Pseudomonas aeruginosa [3] = experiment: In vitro antibacterial activity against Pseudomonas aeruginosa (A9843); assay type: functional; outline: as §1
Providencia rettgeri [4] = experiment: In vitro antibacterial activity against Providencia rettgeri (A22424); assay type: functional; outline: as §1
Proteus vulgaris = experiment: In vitro antibacterial activity against Proteus vulgaris (A21559); assay type: functional; outline: as §1
Enterococcus faecalis = experiment: In vitro antibacterial activity against Streptococcus faecalis (A20688); assay type: functional
Outline: (§2)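 Streptococcal MIC by broth microdilution in Todd-Hewitt Broth with a final inoculum of 5.0 × 10^5 CFU/mL. Trays incubated 18 h at 35 °C. Endpoint is the lowest concentration preventing growth, in µg/mL.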

Enterobacter cloacae = experiment: In vitro antibacterial activity against Enterobacter cloacae (A9659); assay type: functional; outline: as §1
Klebsiella pneumoniae [5] = experiment: In vitro antibacterial activity against Klebsiella pneumoniae (A9664); assay type: functional; outline: as §1
Streptococcus pyogenes = experiment: In vitro antibacterial activity against Streptococcus pyogenes (A9604); assay type: functional; outline: as §2
Mus musculus = experiment: Protective dose when administered orally for 50 percent of the mice tested. Mice were treated twice, at 0 and 2 hour after infection with Escherichia coli; assay type: functional; settings: po, read-out: PD50
Outline: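 Mice infected with E. coli and given test agent orally twice, at 0 and 2 h after infection. PD50 is the dose protecting 50% of animals, expressed as mg/kg per dose.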

Escherichia coli [6] = experiment: In vitro evaluation for the antibacterial activity […] in e) Escherichia coli (A15119); assay type: functional
Streptococcus pneumoniae = experiment: In vitro antibacterial activity against Streptococcus pneumoniae (A9585); assay type: functional; outline: as §2
Providencia rettgeri [7] = experiment: IIn vitro antibacterial activity against Providencia rettgeri (A22424); assay type: functional; outline: as §1
Klebsiella pneumoniae [8] = experiment: In vitro evaluation for the antibacterial activity […] in Klebsiella pneumoniae (A9664); assay type: functional
Pseudomonas aeruginosa [9] = experiment: In vitro evaluation for the antibacterial activity […] in Pseudomonas aeruginosa (A9843); assay type: functional
[10] = Pseudomonas aeruginosa, read-out: MIC
[11] = Providencia rettgeri, read-out: MIC
[12] = Streptococcus pyogenes, read-out: MIC

Structure (SMILES) | MIC (Escherichia coli [1]) [µg/mL] | MIC (Staphylococcus aureus) [µg/mL] | half-life [2] [h] | MIC (Pseudomonas aeruginosa [3]; [10]) [µg/mL] | MIC (Providencia rettgeri [4]; [11]) [µg/mL] | MIC (Proteus vulgaris) [µg/mL] | MIC (Enterococcus faecalis) [µg/mL] | MIC (Enterobacter cloacae) [µg/mL] | MIC (Klebsiella pneumoniae [5]) [µg/mL] | MIC (Streptococcus pyogenes; [12]) [µg/mL] | ED50 (Mus musculus) [mg/kg] | MIC (Escherichia coli [6]) [µg/mL] | MIC (Streptococcus pneumoniae) [µg/mL] | MIC (Providencia rettgeri [7]) [µg/mL] | MIC (Klebsiella pneumoniae [8]) [µg/mL] | MIC (Pseudomonas aeruginosa [9]) [µg/mL] | Stability [2] [h] | MIC (Streptococcus pyogenes) | MIC (Pseudomonas aeruginosa [3]) [µg/mL] | MIC (Providencia rettgeri [4]) [µg/mL]
C[C@H]1C(SCc2ccccn2)=C(C(=O)O)N2C(=O)[C@H](/C=C/CNc3ccccc3)[C@@H]12 | 32 (≈ 75.9 µM) | 0.25 (≈ 0.593 µM) | 35 | 64 (≈ 152 µM) | 64 (≈ 152 µM) | 64 (≈ 152 µM) | > 64 | 64 (≈ 152 µM) | 64 (≈ 152 µM) | – | – | – | – | – | – | – | – | – | – | –
C[C@@H](N)[C@H]1C(=O)N2C(C(=O)O)=C(SCc3cccnc3)[C@H](C)[C@H]12 | – | 2 (≈ 6 µM) | 3 | 1 (≈ 3 µM) | 2 (≈ 6 µM) | 0.016 (≈ 0.048 µM) | 63 (≈ 189 µM) | 0.06 (≈ 0.18 µM) | 0.13 (≈ 0.39 µM) | 4 (≈ 12 µM) | 8 | 0.03 (≈ 0.09 µM) | 4 (≈ 12 µM) | – | – | – | – | – | – | –
C[C@H]1C(SCc2cccnc2)=C(C(=O)O)N2C(=O)[C@H](CN)[C@@H]12 | – | 0.5 (≈ 1.57 µM) | 1.5 | 1 (≈ 3.13 µM) | 0.25 (≈ 0.783 µM) | 0.016 (≈ 0.0501 µM) | 125 (≈ 391 µM) | 0.016 (≈ 0.0501 µM) | 0.03 (≈ 0.0939 µM) | 0.5 (≈ 1.57 µM) | > 25 | 0.008 (≈ 0.025 µM) | 0.5 (≈ 1.57 µM) | – | – | – | – | – | – | –
C[C@H]1C(SCc2cccnc2)=C(C(=O)O)N2C(=O)[C@H](CO)[C@@H]12 | – | 0.008 (≈ 0.025 µM) | 45 | 125 (≈ 390 µM) | – | 0.13 (≈ 0.406 µM) | 4 (≈ 12.5 µM) | 0.06 (≈ 0.187 µM) | – | 0.004 (≈ 0.0125 µM) | 7 | 0.016 (≈ 0.0499 µM) | 0.002 (≈ 0.00624 µM) | 0.5 (≈ 1.56 µM) | 0.06 (≈ 0.187 µM) | – | – | – | – | –
C[C@@H](O)[C@H]1C(=O)N2C(C(=O)O)=C(SCc3cccnc3)[C@H](C)[C@H]12 | 0.016 (≈ 0.0478 µM) | 0.016 (≈ 0.0478 µM) | 65 | 125 (≈ 374 µM) | 16 (≈ 47.8 µM) | 0.03 (≈ 0.0897 µM) | 2 (≈ 5.98 µM) | 0.13 (≈ 0.389 µM) | 0.13 (≈ 0.389 µM) | 0.016 (≈ 0.0478 µM) | 17 | – | 0.016 (≈ 0.0478 µM) | – | – | – | – | – | – | –
C[C@H]1C(SCc2ccccn2)=C(C(=O)O)N2C(=O)[C@H](/C=C/CO)[C@@H]12 | 8 (≈ 23.1 µM) | 1 (≈ 2.89 µM) | 21 | 125 (≈ 361 µM) | 16 (≈ 46.2 µM) | 8 (≈ 23.1 µM) | 125 (≈ 361 µM) | 32 (≈ 92.4 µM) | 16 (≈ 46.2 µM) | 0.06 (≈ 0.173 µM) | – | – | 0.13 (≈ 0.375 µM) | – | – | – | – | – | – | –
C[C@H]1C(SCc2ccccn2)=C(C(=O)O)N2C(=O)[C@H](/C=C/CN=[N+]=[N-])[C@@H]12 | 8 (≈ 21.5 µM) | 0.06 (≈ 0.162 µM) | 21 | – | 32 (≈ 86.2 µM) | 8 (≈ 21.5 µM) | 32 (≈ 86.2 µM) | 32 (≈ 86.2 µM) | 16 (≈ 43.1 µM) | 0.03 (≈ 0.0808 µM) | – | – | 0.03 (≈ 0.0808 µM) | – | – | 125 (≈ 337 µM) | – | – | – | –
C=CC(O)[C@H]1C(=O)N2C(C(=O)O)=C(SCc3ccccn3)[C@H](C)[C@H]12 (stereo partly specified) | – | – | 72 | 125 (≈ 361 µM) | 2 (≈ 5.77 µM) | – | – | – | – | – | – | – | – | – | – | – | 72 | 0.25 µg/mL and 0.56 µg/mL | 125 (≈ 361 µM) | 2 (≈ 5.77 µM)
